Data on six compounds can be found in publication PMC4883117 (Fitoterapia, 2015).

Data set [1] relates to Trypanosoma brucei brucei. Description: In vitro antitrypanosomal Alamar Blue assay on T. brucei trypomastigote cultures. The format is cell-based. The following applies: for Antitrypanosomal activity IC50 / Antitrypanosomal activity IC90: T. b. brucei, 37 °C, mean ± S.D. of duplicate observations, tested range 0.4–10 μg/mL; for IC50 / IC90: Trypanosoma brucei; for IC50: read-out: Antitrypanosomal activity IC50; for IC90: read-out: Antitrypanosomal activity IC90. A digest of the protocol: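 T. b. brucei trypomastigotes seeded at 2 × 10^6 cell/mL and exposed to test compound at three concentrations (40–1.6 or […]). Incubated 72 h at 37 °C, then parasite growth read by Alamar Blue. IC50 and IC90 were fitted from dose–response curves and given as mean ± S.D. of duplicate observations. Difluoromethylornithine served as positive control.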

The subject of the next data set is THP1 cells. Description: Cytotoxicity against THP1 cell cultures. The format is cell-based, human.
A short description of data set [2]: Cytotoxicity against THP1 cell cultures. In kind it is cell-based, human. The following applies: human, THP1 cells.
A further data set addresses μ-opioid receptors (Homo sapiens, UniProt P35372). Description: Opioid receptor radioligand binding assay. The following applies: for Ki: read-out: μ-opioid receptor Ki; for IC50: read-out: μ-opioid receptor binding IC50.

Several values for one entry are separate records, joined by “and”; a condition that tells them apart may be missing. Equal values may be shown once. Read-outs that look alike come from different tables or passages of the source.

Chain of μ-opioid receptors (P35372 whole entry): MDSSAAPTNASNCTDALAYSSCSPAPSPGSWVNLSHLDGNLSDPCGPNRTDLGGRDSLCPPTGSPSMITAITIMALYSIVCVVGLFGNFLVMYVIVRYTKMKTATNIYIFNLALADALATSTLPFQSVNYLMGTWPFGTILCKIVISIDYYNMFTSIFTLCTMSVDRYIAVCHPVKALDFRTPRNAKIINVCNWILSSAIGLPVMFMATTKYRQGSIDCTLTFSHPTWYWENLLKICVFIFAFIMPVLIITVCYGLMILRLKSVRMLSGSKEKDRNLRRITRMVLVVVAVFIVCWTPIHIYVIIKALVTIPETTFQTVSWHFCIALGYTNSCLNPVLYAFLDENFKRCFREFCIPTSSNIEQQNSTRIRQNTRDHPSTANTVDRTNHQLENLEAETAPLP

As to “2α-Hydroxyheinsiagenin A 3-O-[α-L-rhamnopyranosyl-(1→2)-β-D-glucopyranosyl-(1→2)]-β-D-glucopyranoside [Compound 3]”, in data set [1] (72 h), the “Antitrypanosomal activity IC50” value came to 2.75 µg/mL and the “Antitrypanosomal activity IC90” value was determined as 3.53 µg/mL. For the same compound, the “THP1 cell toxicity IC50” value with THP1 cells is over 10 µg/mL.

Turning to “2α-Hydroxyheinsiagenin A 3-O-[β-D-glucopyranosyl-(1→2)]-[β-D-glucopyranosyl]-(1→4)]-β-D-glucopyranoside [Compound 4]”, in data set [1] (72 h), the “Antitrypanosomal activity IC50” value was 3.04 µg/mL and the “Antitrypanosomal activity IC90” value was 4.64 µg/mL. Also, the “THP1 cell toxicity IC50” value in the data set on THP1 cells was over 10 µg/mL.

For the compound `C/C(=C\C=C\[C@@H](C)[C@H]1CC[C@@]2(C)C3=C(CC[C@]12CO)[C@@]1(C)CC[C@H](O[C@@H]2O[C@H](CO)[C@@H](O[C@@H]4O[C@H](CO)[C@@H](O)[C@H](O)[C@H]4O)[C@H](O)[C@H]2O[C@@H]2O[C@H](CO)[C@@H](O)[C@H](O)[C@H]2O[C@@H]2O[C@@H](C)[C@H](O)[C@@H](O)[C@H]2O)C(C)(C)[C@@H]1CC3)C(=O)N[C@@H]1C(=O)O[C@H](C)[C@@H]1C` [Compound 5, N-(2S, 3R, 4R-3-methyl-4-pentanolid-2-yl)-18-hydroxylanosta-8 (9), 22E, 24E-trien-27-amide-3-O-[α-L-rhamnopyranosyl-(1→2)-O-β-D-glucopyranosyl-(1→2)]-[β-D-glucopyranosyl-(1→4)]-β-D-glucopyranoside], in data set [1] (72 h), the “Antitrypanosomal activity IC50” value was over 10 µg/mL and the “Antitrypanosomal activity IC90” value is over 10 µg/mL. For the same compound, the “antitrypanosomal activity (in words)” value in data set [1] (tested concentrations range 0.32–8.23 μM) is given as “no antitrypanosomal activity”. Further, the “THP1 cell toxicity IC50” value with THP1 cells is over 10 µg/mL.

For `NCCCC(N)(C(=O)O)C(F)F` (stereo not drawn) [DFMO, difluoromethylornithine, reference compound], the IC50 was 2.38 µg/mL in data set [1] (72 h), 13.1 µM in data set [1] and over 10 µg/mL in data set [2]. The IC90 turned out to be 5.28 µg/mL in data set [1] (72 h) and 29 µM in data set [1].

As to “Heinsiagenin A 3-O-[α-L-rhamnopyranosyl-(1→2)-β-D-glucopyranosyl-(1→2)]-[β-D-glucopyranosyl-(1→4)]-β-D-glucopyranoside [Compound 2]”, in data set [1] (72 h), the “Antitrypanosomal activity IC50” value worked out at 3.08 µg/mL and the “Antitrypanosomal activity IC90” value worked out at 4.27 µg/mL. The “THP1 cell toxicity IC50” value in the data set on THP1 cells was over 10 µg/mL. Further, at μ-opioid receptors, the “radio ligand displacement in μ-opioid receptor binding assay” value was determined as 61.0%; the Ki is 0.872 µM and 0.87 µM; the IC50 was 1.74 µM.

As for “Heinsiagenin A 3-O-[α-L-rhamnopyranosyl-(1→2)-β-D-glucopyranosyl-(1→2)]-β-D-glucopyranoside [Compound 1]”, in data set [1] (72 h), the “Antitrypanosomal activity IC50” value was determined as 9.13 µg/mL and the “Antitrypanosomal activity IC90” value stood at 11.05 µg/mL. In addition, the “THP1 cell toxicity IC50” value with THP1 cells was over 10 µg/mL. Moreover, at μ-opioid receptors, the “radio ligand displacement in μ-opioid receptor binding assay” value was 65.9%, the Ki came to 9.94 µM and the IC50 came out at 19.9 µM.
